Test results taken from ChEMBL document CHEMBL3585281, “Antibacterial Labdane Diterpenoids from Vitex vestita” (2015).
≈ marks a conversion by molar mass, not a printed value.

Assays:
Assay type in all cases: functional
Enterococcus faecium [1] = assay: Antibacterial activity against Enterococcus faecium N490 after 18 hrs by agar dilution method; settings: N490, 18 h
In short: (§1)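 Agar-dilution MIC against Gram-positive strains. Compounds in DMSO, geometric dilutions giving final 100−0.75 mg/L in Mueller Hinton agar. Strains grown 18 h at 37 °C in trypticase soy broth, diluted in sterile water, spotted by Steers inoculator (about 1000 UFC/spot). Plates incubated 18 h at 37 °C; DMSO blank; ofloxacin positive control. MIC = lowest concentration with no visible growth.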

Enterococcus gallinarum [2] = assay: Antibacterial activity against Enterococcus gallinarum N492 after 18 hrs by agar dilution method; settings: N492, 18 h; in short: as §1
Staphylococcus aureus [3] = assay: Antibacterial activity against Staphylococcus aureus CIP 7625 after 18 hrs by agar dilution method; settings: CIP 7625, 18 h; in short: as §1
Staphylococcus aureus [4] = assay: Antibacterial activity against Staphylococcus aureus CIP 53154 after 18 hrs by agar dilution method; settings: CIP 53154, 18 h; in short: as §1
Bacillus cereus [5] = assay: Antibacterial activity against Bacillus cereus N190 after 18 hrs by agar dilution method; settings: N190, 18 h; in short: as §1
Listeria monocytogenes [6] = assay: Antibacterial activity against Listeria monocytogenes N783 after 18 hrs by agar dilution method; settings: N783, 18 h; in short: as §1
Bacillus cereus [7] = assay: Antibacterial activity against Bacillus cereus N349 after 18 hrs by agar dilution method; settings: N349, 18 h; in short: as §1
Listeria monocytogenes [8] = assay: Antibacterial activity against Listeria monocytogenes N851 after 18 hrs by agar dilution method; settings: N851, 18 h; in short: as §1
Listeria monocytogenes [9] = assay: Antibacterial activity against Listeria monocytogenes CIP 103575 after 18 hrs by agar dilution method; settings: CIP 103575, 18 h; in short: as §1
Enterococcus gallinarum [10] = assay: Antibacterial activity against Enterococcus gallinarum CIP 105985 after 18 hrs by agar dilution method; settings: CIP 105985, 18 h; in short: as §1
[11] = tested on: Staphylococcus saprophyticus; assay: Antibacterial activity against Staphylococcus saprophyticus CIP 76125 after 18 hrs by agar dilution method; settings: CIP 76125, 18 h; in short: as §1
Enterococcus faecalis [12] = assay: Antibacterial activity against Enterococcus faecalis N518 after 18 hrs by agar dilution method; settings: N518, 18 h; in short: as §1
Bacillus spizizenii = assay: Antibacterial activity against Bacillus subtilis ATCC 6633 after 18 hrs by agar dilution method; settings: ATCC 6633, 18 h; in short: as §1
Bacillus cereus [13] = assay: Antibacterial activity against Bacillus cereus N258 after 18 hrs by agar dilution method; settings: N258, 18 h; in short: as §1
Enterococcus hirae = assay: Antibacterial activity against Enterococcus hirae CIP 5855 after 18 hrs by agar dilution method; settings: CIP 5855, 18 h; in short: as §1
Mammaliicoccus sciuri = assay: Antibacterial activity against Staphylococcus sciuri N993 after 18 hrs by agar dilution method; settings: N993, 18 h; in short: as §1
[14] = tested on: Staphylococcus epidermidis; assay: Antibacterial activity against Staphylococcus epidermidis CIP 53124 after 18 hrs by agar dilution method; settings: CIP 53124, 18 h; in short: as §1
Enterococcus faecium [15] = assay: Antibacterial activity against Enterococcus faecium N733 after 18 hrs by agar dilution method; settings: N733, 18 h; in short: as §1
Staphylococcus aureus [16] = assay: Antibacterial activity against Staphylococcus aureus CIP 483 after 18 hrs by agar dilution method; settings: CIP 483, 18 h; in short: as §1
Enterococcus durans = assay: Antibacterial activity against Enterococcus durans CIP 104999 after 18 hrs by agar dilution method; settings: CIP 104999, 18 h; in short: as §1
[17] = tested on: Staphylococcus haemolyticus; assay: Antibacterial activity against Staphylococcus haemolyticus CIP 8156 after 18 hrs by agar dilution method; settings: CIP 8156, 18 h; in short: as §1
Enterococcus faecium [18] = assay: Antibacterial activity against Enterococcus faecium N823 after 18 hrs by agar dilution method; settings: N823, 18 h; in short: as §1
Enterococcus faecalis [19] = assay: Antibacterial activity against Enterococcus faecalis N491 after 18 hrs by agar dilution method; settings: N491, 18 h; in short: as §1
Staphylococcus aureus [20] = assay: Antibacterial activity against Staphylococcus aureus CIP 53156 after 18 hrs by agar dilution method; settings: CIP 53156, 18 h; in short: as §1
Listeria monocytogenes [21] = assay: Antibacterial activity against Listeria monocytogenes N836 after 18 hrs by agar dilution method; settings: N836, 18 h; in short: as §1
Bacillus cereus [22] = assay: Antibacterial activity against Bacillus cereus CIP 6624 after 18 hrs by agar dilution method; settings: CIP 6624, 18 h; in short: as §1
[23] = tested on: Staphylococcus lugdunensis; assay: Antibacterial activity against Staphylococcus lugdunensis ATCC 43809 after 18 hrs by agar dilution method; settings: ATCC 43809, 18 h; in short: as §1
Enterococcus faecium [24] = assay: Antibacterial activity against Enterococcus faecium CIP 103014 after 18 hrs by agar dilution method; settings: CIP 103014, 18 h; in short: as §1
Staphylococcus aureus [25] = assay: Antibacterial activity against Staphylococcus aureus CRBIP 2121 after 18 hrs by agar dilution method; settings: CRBIP 2121, 18 h; in short: as §1
Staphylococcus aureus [26] = assay: Antibacterial activity against Staphylococcus aureus ATCC 9144 oxford after 18 hrs by agar dilution method; in short: as §1
Enterococcus faecalis [27] = assay: Antibacterial activity against Enterococcus faecalis CIP 104676 after 18 hrs by agar dilution method; settings: CIP 104676, 18 h; in short: as §1
[28] = tested on: Enterococcus casseliflavus; assay: Antibacterial activity against Enterococcus casseliflavus CIP 103018 after 18 hrs by agar dilution method; settings: CIP 103018, 18 h; in short: as §1
[29] = tested on: Staphylococcus saprophyticus; assay: Antibacterial activity against Staphylococcus saprophyticus E260 after 18 hrs by agar dilution method; settings: E260, 18 h; in short: as §1
Corynebacterium striatum = assay: Antibacterial activity against Corynebacterium striatum N840 after 18 hrs by agar dilution method; settings: N840, 18 h; in short: as §1
Enterococcus faecalis [30] = assay: Antibacterial activity against Enterococcus faecalis CIP 103214 after 18 hrs by agar dilution method; settings: CIP 103214, 18 h; in short: as §1
Enterococcus avium = assay: Antibacterial activity against Enterococcus avium CIP 104053 after 18 hrs by agar dilution method; settings: CIP 104053, 18 h; in short: as §1
Enterococcus faecium [31] = assay: Antibacterial activity against Enterococcus faecium CIP 107387 after 18 hrs by agar dilution method; settings: CIP 107387, 18 h; in short: as §1
Listeria innocua = assay: Antibacterial activity against Listeria innocua E044 after 18 hrs by agar dilution method; settings: E044, 18 h; in short: as §1
Enterococcus gallinarum [32] = assay: Antibacterial activity against Enterococcus gallinarum N489 after 18 hrs by agar dilution method; settings: N489, 18 h; in short: as §1
Staphylococcus aureus [33] = assay: Antibacterial activity against Staphylococcus aureus CIP 5710 after 18 hrs by agar dilution method; settings: CIP 5710, 18 h; in short: as §1
Enterococcus faecium [34] = assay: Antibacterial activity against Enterococcus faecium N507 after 18 hrs by agar dilution method; settings: N507, 18 h; in short: as §1
Enterococcus faecalis [35] = assay: Antibacterial activity against Enterococcus faecalis N520 after 18 hrs by agar dilution method; settings: N520, 18 h; in short: as §1
[36] = tested on: Enterococcus casseliflavus; assay: Antibacterial activity against Enterococcus casseliflavus N487 after 18 hrs by agar dilution method; settings: N487, 18 h; in short: as §1
[37] = tested on: Staphylococcus intermedius; assay: Antibacterial activity against Staphylococcus intermedius N987 after 18 hrs by agar dilution method; settings: N987, 18 h; in short: as §1
Staphylococcus aureus [38] = assay: Antibacterial activity against Staphylococcus aureus ATCC 25923 after 18 hrs by agar dilution method; settings: ATCC 25923, 18 h; in short: as §1
Streptococcus agalactiae = assay: Antibacterial activity against Streptococcus agalactiae CIP 103227 after 18 hrs by agar dilution method; settings: ATCC 13813, 18 h; in short: as §1

## CC1COc2c(N3CCN(C)CC3)c(F)cc3c(=O)c(C(=O)O)cn1c23 (stereo unspecified) [OFLOXACIN]
Enterococcus faecium [1]
  MIC: 6 µM (≈ 2.17 µg/mL)
Enterococcus gallinarum [2]
  MIC: 11 µM (≈ 3.98 µg/mL)
Staphylococcus aureus [3]
  MIC: 1.4 µM (≈ 0.506 µg/mL)
Staphylococcus aureus [4]
  MIC: 0.7 µM (≈ 0.253 µg/mL)
Bacillus cereus [5]
  MIC: 0.7 µM (≈ 0.253 µg/mL)
Listeria monocytogenes [6]
  MIC: 6 µM (≈ 2.17 µg/mL)
Bacillus cereus [7]
  MIC: 1.4 µM (≈ 0.506 µg/mL)
Listeria monocytogenes [8]
  MIC: 6 µM (≈ 2.17 µg/mL)
Listeria monocytogenes [9]
  MIC: 6 µM (≈ 2.17 µg/mL)
Enterococcus gallinarum [10]
  MIC: 11 µM (≈ 3.98 µg/mL)
[11]
  MIC: 3 µM (≈ 1.08 µg/mL)
Enterococcus faecalis [12]
  MIC: 11 µM (≈ 3.98 µg/mL)
Bacillus spizizenii
  MIC: ≤ 0.2 µM
Bacillus cereus [13]
  MIC: 0.7 µM (≈ 0.253 µg/mL)
Enterococcus hirae
  MIC: 3 µM (≈ 1.08 µg/mL)
Mammaliicoccus sciuri
  MIC: 3 µM (≈ 1.08 µg/mL)
[14]
  MIC: 1.4 µM (≈ 0.506 µg/mL)
Enterococcus faecium [15]
  MIC: > 354 µM
Staphylococcus aureus [16]
  MIC: 0.7 µM (≈ 0.253 µg/mL)
Enterococcus durans
  MIC: 1.4 µM (≈ 0.506 µg/mL)
[17]
  MIC: 0.7 µM (≈ 0.253 µg/mL)
Enterococcus faecium [18]
  MIC: 354 µM (≈ 128 µg/mL)
Enterococcus faecalis [19]
  MIC: 6 µM (≈ 2.17 µg/mL)
Staphylococcus aureus [20]
  MIC: 0.7 µM (≈ 0.253 µg/mL)
Listeria monocytogenes [21]
  MIC: 6 µM (≈ 2.17 µg/mL)
Bacillus cereus [22]
  MIC: 0.7 µM (≈ 0.253 µg/mL)
[23]
  MIC: 3 µM (≈ 1.08 µg/mL)
Enterococcus faecium [24]
  MIC: 22 µM (≈ 7.95 µg/mL)
Staphylococcus aureus [25]
  MIC: 177 µM (≈ 64 µg/mL)
Staphylococcus aureus [26]
  MIC: 0.7 µM (≈ 0.253 µg/mL)
Enterococcus faecalis [27]
  MIC: 3 µM (≈ 1.08 µg/mL)
[28]
  MIC: 11 µM (≈ 3.98 µg/mL)
[29]
  MIC: 3 µM (≈ 1.08 µg/mL)
Corynebacterium striatum
  MIC: > 354 µM
Enterococcus faecalis [30]
  MIC: 3 µM (≈ 1.08 µg/mL)
Enterococcus avium
  MIC: 6 µM (≈ 2.17 µg/mL)
Enterococcus faecium [31]
  MIC: 177 µM (≈ 64 µg/mL)
Listeria innocua
  MIC: 11 µM (≈ 3.98 µg/mL)
Enterococcus gallinarum [32]
  MIC: 6 µM (≈ 2.17 µg/mL)
Staphylococcus aureus [33]
  MIC: 0.7 µM (≈ 0.253 µg/mL)
Enterococcus faecium [34]
  MIC: 354 µM (≈ 128 µg/mL)
Enterococcus faecalis [35]
  MIC: 354 µM (≈ 128 µg/mL)
[36]
  MIC: 11 µM (≈ 3.98 µg/mL)
[37]
  MIC: 89 µM (≈ 32.2 µg/mL)
Staphylococcus aureus [38]
  MIC: 1.4 µM (≈ 0.506 µg/mL)
Streptococcus agalactiae
  MIC: 1.4 µM (≈ 0.506 µg/mL)
